The source made the active and inactive calls. The calls are words filed in the database; no cut-off is given here.

Data set [1] concerns W256. Briefly: Antitumor activity against rat Walker 256 cells intramuscularly allografted in rat assessed as survival rate at 0.031 mg/kg, qd administered for 5 days. Format: functional, organism-based. On the set-up: dose 0.031 mg/kg. The gist of the method:
(§1)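 Rats bearing Walker 256 carcinoma as a solid tumor; lines 1-8 use a cytoxan-resistant Walker 256 subline. Dosed once daily for 5 days. Treated (T) and untreated control (C) groups are compared, and the response is given as T/C percentage, reflecting increase in survival time. Host weight change is the average weight change of the test group minus that of the controls, in grams.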

Data set [2] concerns Rattus norvegicus. Briefly: Toxicity in rat allografted with rat Walker 256 cells intramuscularly assessed as change in body weight at 0.5 mg/kg, qd administered for 5 days. Type of data set: organism-based. On the set-up: dose 0.5 mg/kg, route intramuscular. Particulars: in vivo, im, 120 h. The essentials:
(§2)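 Walker 256 carcinoma solid-tumour system in rats (parent line, or the line resistant to cytoxan). Dosing was one injection per day for 5 days. Toxicity was taken as the average net body-weight change of the treated group minus the average net weight change of the untreated tumour-bearing controls, in grams.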

For data set [3], the system named is W256. Briefly: Antitumor activity against cytoxan-resistant rat Walker 256 cells intramuscularly allografted in rat assessed as survival rate at 0.25 mg/kg, qd administered for 5 days. Format: functional, organism-based. On the set-up: dose 0.25 mg/kg. The essentials: as §1
Data set [4] is filed under the species Rattus norvegicus. Briefly: Toxicity in Wistar-Furth rat assessed as effect on ovary measured for 24 hrs. Particulars: in vivo. Type of data set: organism-based, Female gonad. The essentials:
(§3)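 Wistar-Furth rats were injected daily for 5 days at the antifertility-study doses of 1 or 5 mg/kg, depending on agent. Testes or ovaries were taken at sacrifice after 1, 3 or 24 h. Cryostat frozen sections were fixed in 95% alcohol for 10 min and stained with acridine orange (DNA green, RNA red). Results were compared with untreated controls.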

The species named for data set [5] is Rattus norvegicus. Briefly: Toxicity in Wistar-Furth rat assessed as decrease in secondary spermatocytes measured for 24 hrs. Type of data set: organism-based. Particulars: in vivo. The essentials: as §3
Data set [6] has as its system Rattus norvegicus. Description: Toxicity in rat allografted with rat Walker 256 cells intramuscularly assessed as change in body weight at 0.25 mg/kg, qd administered for 5 days. To be noted: in vivo, im, 120 h. On the set-up: dose 0.25 mg/kg, route intramuscular. Type of data set: organism-based. The essentials:
as §2

Data set [7] relates to W256. Description: Antitumor activity against rat Walker 256 cells intramuscularly allografted in rat assessed as survival rate at 0.5 mg/kg, qd administered for 5 days. Format: functional, organism-based. On the set-up: dose 0.5 mg/kg. The gist of the method:
as §1

Data set [8] relates to W256. Briefly: Antitumor activity against rat Walker 256 cells intramuscularly allografted in rat assessed as tumor growth inhibition at 1 mg/kg, qd administered for 5 days relative to control. Format: functional. Particulars: W256, im, 120 h, route intramuscular, read-out: TGI. The gist of the method: (§4)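 Dosed once daily for 5 days. Response is tumor progression in treated (T) versus untreated control (C) animals, expressed as T/C percentage. Host weight change is reported as the average net weight change of the test group minus that of the controls, in grams.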

Data set [9] deals with Rattus norvegicus. Briefly: Toxicity in rat allografted with rat Walker 256 cells intramuscularly assessed as change in body weight at 0.062 mg/kg, qd administered for 5 days. On the set-up: dose 0.062 mg/kg, route intramuscular. To be noted: in vivo, im, 120 h. Format: organism-based. The gist of the method:
as §2

Data set [10] has as its system W256. Briefly: Antitumor activity against rat Walker 256 cells intramuscularly allografted in rat assessed as tumor growth inhibition at 0.25 mg/kg, qd administered for 5 days relative to control. Type of data set: functional. To be noted: W256, im, 120 h, route intramuscular, read-out: TGI. The essentials: as §4
Data set [11] has as its system W256. Briefly: Antitumor activity against cytoxan-resistant rat Walker 256 cells intramuscularly allografted in rat assessed as tumor growth inhibition at 2 mg/kg, qd administered for 5 days relative to control. Type of data set: functional. To be noted: W256, im, 120 h, route intramuscular, read-out: TGI. The gist of the method: as §4
A short description of data set [12]: Therapeutic index, ratio of LD50 for rat allografted with cytoxan-resistant rat Walker 256 cells to ED10 for antitumor activity against rat Walker 256 cells allografted in rat. To be noted: read-out: TI. The essentials:
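Therapeutic index is LD50/ED10 in cytoxan-resistant Walker 256 solid tumour in rats. ED10 is the dose giving a 10% reduction, extrapolated from dose-response data.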

For data set [13], the system named is Rattus norvegicus. Description: Toxicity in rat allografted with rat Walker 256 cells intramuscularly assessed as change in body weight at 2 mg/kg, qd administered for 5 days. Format: organism-based. On the set-up: dose 2 mg/kg, route intramuscular. To be noted: in vivo, im, 120 h. The essentials: as §2
Data set [14] deals with W256. Description: Antitumor activity against cytoxan-resistant rat Walker 256 cells intramuscularly allografted in rat assessed as tumor growth inhibition at 1 mg/kg, qd administered for 5 days relative to control. Format: functional. To be noted: W256, im, 120 h, route intramuscular, read-out: TGI. The gist of the method:
as §4

Data set [15] can be described thus: Therapeutic index, ratio of LD50 for rat allografted with rat Walker 256 cells to ED10 for antitumor activity against rat Walker 256 cells intramuscularly allografted in rat. Format: cell-based. To be noted: read-out: TI. The gist of the method:
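Therapeutic index is LD50/ED10 in the Walker 256 solid tumour system. ED10 is the dose giving a 10% tumour weight reduction, with values extrapolated from dose-response data.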

Data set [16] has as its system W256. Briefly: Antitumor activity against cytoxan-resistant rat Walker 256 cells intramuscularly allografted in rat assessed as tumor growth inhibition at 0.5 mg/kg, qd administered for 5 days relative to control. Format: functional. To be noted: W256, im, 120 h, route intramuscular, read-out: TGI. The essentials:
as §4

The subject of data set [17] is Rattus norvegicus. Description: Toxicity in rat allografted with cytoxan-resistant rat Walker 256 cells intramuscularly assessed as change in body weight at 0.25 mg/kg, qd administered for 5 days. To be noted: in vivo, im, 120 h. On the set-up: dose 0.25 mg/kg, route intramuscular. Type of data set: organism-based. The gist of the method: as §2
The subject of data set [18] is W256. Briefly: Antitumor activity against rat Walker 256 cells intramuscularly allografted in rat assessed as tumor growth inhibition. Format: functional. Particulars: W256, im. The essentials: as §4
In data set [19] the test system is W256. Briefly: Antitumor activity against cytoxan-resistant rat Walker 256 cells intramuscularly allografted in rat assessed as tumor growth inhibition at 0.12 mg/kg, qd administered for 5 days relative to control. Type of data set: functional. To be noted: W256, im, 120 h, route intramuscular, read-out: TGI. The gist of the method:
as §4

The subject of data set [20] is W256. Briefly: Antitumor activity against rat Walker 256 cells intramuscularly allografted in rat assessed as tumor growth inhibition at 0.125 mg/kg, qd administered for 5 days relative to control. Type of data set: functional. To be noted: W256, im, 120 h, route intramuscular, read-out: TGI. The gist of the method:
as §4

Data set [21] concerns Rattus norvegicus. Description: Toxicity in rat allografted with cytoxan-resistant rat Walker 256 cells intramuscularly assessed as change in body weight at 0.12 mg/kg, qd administered for 5 days. To be noted: in vivo, im, 120 h. Format: organism-based. On the set-up: dose 0.12 mg/kg, route intramuscular. The essentials: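 Cytoxan-resistant Walker 256 solid tumour in rats, one injection daily for 5 days. Toxicity is the average net body-weight change of the treated group minus that of the untreated controls, in grams.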

Turning to `C=CCN(CC=C)P(=O)(N1CC1)N1CC1`, the outcome with W256 [1], in the data set with W256 [3] and in the data set on W256 [7] was Active. Further, the Activity in the data set on Rattus norvegicus [2] is -6 g; in the data set filed under Rattus norvegicus [4], “Non-toxic”; in the data set filed under Rattus norvegicus [5], “Toxic”; with Rattus norvegicus [6], -12 g; with Rattus norvegicus [9] it was -5 g; in the data set with Rattus norvegicus [13], -44 g. Moreover, the Activity in the data set on Rattus norvegicus [17] is reported as 0 g; in the data set on Rattus norvegicus [21] it was -14 g. The inhibition in vivo at 1 mg/kg stood at 0% in the data set on W256 [8] and 40% with W256 [14]. Also, in the data set with W256 [10], the inhibition in vivo at 0.25 mg/kg came out at 0%. For the same compound, the inhibition in vivo at 2 mg/kg with W256 [11] stood at 9%. The figures for the selectivity ratio in data set [12] and in data set [15] were 2.5 and 10, respectively. In the data set on W256 [16], the inhibition in vivo at 0.5 mg/kg came to 58%. In the data set on W256 [18], the ED10 was 0.5 mg/kg. Further, the inhibition in vivo at 0.12 mg/kg in the data set on W256 [19] came to 98%. The inhibition in vivo at 0.125 mg/kg in the data set on W256 [20] worked out at 1%.

Values taken from ChEMBL document CHEMBL3272018, “Synthesis of aziridinylallylaminophosphine oxides and sulfides as potential adjuvant cancer chemotherapeutic agents” (J Med Chem, 1976).
